This is a sample that favours compounds with a hit; in the whole collection about 2.7% have one here.
PAFAH2 inh: PAFAH2 (human) inhibition; recombinant PAFAH2, FP-rhodamine activity probe, fluorescence polarization; inhibition, % at 3.39 µM; Q99487; hit rate 0.99% among 340,000; AID 492956;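 active = inhibition above the mean over all tested compounds plus 3 SD, cut at about 30% in these data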;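 note: inhibitors block probe labeling of enzyme so polarization drops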
RBBP9 inh: blocks human serine hydrolase RBBP9; O75884; recombinant RBBP9, FP-Rh probe fluorescence polarization; inhibition, % at 7.94 µM; hit rate 0.2% among 220,000; AID 1515;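 active = inhibition above the campaign mean of all tested compounds plus 3 SD, cut at about 14% in these data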
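Test system: recombinant human RBBP9; Timing: 30 min then 45 min, 25 °C; Detection: fluorescence polarization; Control set: RBBP9 with DMSO as uninhibited control, no-protein wells as full inhibition; Compound dosing: one concentration, 7.94 µM nominal, 0.794% DMSO; Probe or stimulus: FP-Rh activity-based probe, 375 nM before mixing.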
pPAFAH FP inh: pPAFAH (human) enzyme inhibition; Q13093; recombinant pPAFAH, FP-rhodamine probe fluorescence polarization; inhibition, % at 3.39 µM; hit rate 1.5% among 330,000; AID 463082;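 active = inhibition above the mean inhibition across the screen plus 3 SD, cut at about 25% in these data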;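 note: inhibitors block binding of the rhodamine activity-based probe so polarization drops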
Target sequence (Q13093 whole entry, looked up): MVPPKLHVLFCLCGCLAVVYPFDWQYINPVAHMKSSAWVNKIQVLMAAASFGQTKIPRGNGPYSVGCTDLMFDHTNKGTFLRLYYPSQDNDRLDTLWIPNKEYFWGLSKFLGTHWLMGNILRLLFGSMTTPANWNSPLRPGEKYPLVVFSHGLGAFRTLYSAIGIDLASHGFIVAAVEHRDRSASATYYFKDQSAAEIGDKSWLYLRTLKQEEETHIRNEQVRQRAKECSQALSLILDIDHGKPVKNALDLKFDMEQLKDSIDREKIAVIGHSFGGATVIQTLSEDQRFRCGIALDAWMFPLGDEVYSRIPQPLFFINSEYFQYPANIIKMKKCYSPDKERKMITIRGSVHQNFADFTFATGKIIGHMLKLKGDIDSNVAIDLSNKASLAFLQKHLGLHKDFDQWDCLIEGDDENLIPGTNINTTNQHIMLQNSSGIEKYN
PAFAH1B3 inh: blocks human PAF acetylhydrolase 1B catalytic subunit 3; recombinant PAFAH1B3, FP-rhodamine probe, fluorescence polarization; Q15102; hit rate 0.28% among 340,000; inhibition, % at 3.39 µM;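 active = inhibition above the screen-wide average of all tested compounds plus 3 SD, cut at about 25% in these data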
PAFAH1B2 FP inh: blocks human PAF acetylhydrolase 1b catalytic subunit 2. P68402. recombinant PAFAH1B2, FP-rhodamine activity probe, fluorescence polarization. inhibition, % at 3.39 µM. hit rate 1.2% among 340,000. AID 492953;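 active = inhibition above the mean of all tested compounds plus 3 SD, cut at about 24% in these data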
Target sequence (P68402 whole entry, looked up): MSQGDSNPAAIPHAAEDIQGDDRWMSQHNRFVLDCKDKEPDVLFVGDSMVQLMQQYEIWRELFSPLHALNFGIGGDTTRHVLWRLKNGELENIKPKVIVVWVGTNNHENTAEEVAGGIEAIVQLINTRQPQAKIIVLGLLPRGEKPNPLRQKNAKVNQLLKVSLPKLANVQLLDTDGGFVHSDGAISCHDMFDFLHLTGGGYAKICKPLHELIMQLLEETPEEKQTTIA
A number is an active result; 0 = inactive; - = no result given.

SMILES | PAFAH2 inh | RBBP9 inh | pPAFAH FP inh | PAFAH1B3 inh | PAFAH1B2 FP inh
COc1cc(CNCCSc2nnnn2C)cc(Br)c1OCc1ccccc1F | 0 | 0 | 0 | 0 | 0
COC(=O)C(C(C)C)N(Cc1cc(OC)cc(OC)c1)S(=O)(=O)CCl (stereo unspecified) | 0 | - | 0 | 0 | 0
CC(=O)C(N=Nc1ccccc1)(Sc1nnc(-c2ccccc2)n1-c1ccccc1)C(C)=O | 0 | 0 | 0 | 0 | 0
CCOc1ccc(N2CC(C(=O)OCC(=O)NCc3ccccc3)CC2=O)cc1 (stereo unspecified) | 0 | 0 | 27 | 0 | 0
O=C(OCC1CC(c2ccccc2)=NO1)c1ccc(Br)cc1 (stereo unspecified) | 0 | 0 | 0 | 0 | 0
C[C@@H]1CN([C@H](C)CO)C(=O)c2cccc(NC(=O)NC3CCCCC3)c2O[C@@H]1CN(C)C(=O)Nc1ccc(C(F)(F)F)cc1 | 0 | - | 0 | 0 | 64
COc1ccccc1Nc1nc(-c2sc(N)nc2C)cs1 | 0 | - | 27 | 0 | 0
O=c1c2cc(Br)ccc2[nH]c(=S)n1Cc1ccccc1 | 0 | - | 26.0 | 0 | 0
COc1cccc(C(=O)OCC(=O)c2c(N)n(C)c(=O)n(C)c2=O)c1 | 0 | - | 0 | 0 | 0
CC(=O)OCC1=C(C(=O)O)N2C(=O)C(NC(=O)c3ccc(COc4ccc(Cl)cc4)o3)C2SC1 (stereo unspecified) | 0 | 0 | 26.5 | 0 | 24.6
O=C(O)/C(=C\c1ccc(Cl)c([N+](=O)[O-])c1)c1ccc(S(=O)(=O)N2CCCC2)s1 | 0 | - | 0 | 0 | 0
Cc1cccc(N2CCN(C(=O)c3ccccc3NC(=O)C3CC=CCC3C(=O)O)CC2)c1 (stereo unspecified) | 0 | 0 | 0 | 0 | 0
CC(C)=CCC1=C(OCC(=O)O)C(=O)c2ccccc2C1=O | 35 | 0 | 0 | 57 | 0
CCOC(=O)Cc1csc(NC(=O)CSc2nc(-c3ccccc3)c(C#N)c(=O)[nH]2)n1 | 0 | 0 | 0 | 0 | 65.1
O=S(=O)(Nc1cccc(-c2cn3ccsc3n2)c1)c1ccc(F)cc1 | 0 | 0 | 32 | 0 | 0
CC(CCc1ccccc1)NC(=O)COC(=O)c1ccc([N+](=O)[O-])cc1 (stereo unspecified) | 0 | - | 0 | 0 | 0
Nc1nc(CSC(=S)N2CCCCC2)nc(Nc2ccccc2)n1 | 0 | 0 | 0 | 0 | 0
CC(NC(N)=O)C(=O)OCC(=O)c1ccc(-c2ccccc2)cc1 (stereo unspecified) | 0 | 0 | 0 | 0 | 0
Cc1nonc1C(=O)N/N=C/c1ccc([N+](=O)[O-])o1 | 0 | 0 | 0 | 0 | 0
Cc1ccc(C(C)C)c(OCC(=O)NNCC(=O)Nc2cccc(F)c2)c1 | 0 | - | 0 | 0 | 25
CSc1ccccc1OCc1cc(C(=O)NC(C)Cn2cncn2)no1 (stereo unspecified) | 0 | - | 0 | 0 | 0
CC(C)CCNC(=O)c1onc(CSc2ccc(F)cc2)c1C(=O)NCCC(C)C | 0 | - | 0 | 0 | 0
Cc1ccc(C(=O)NNc2cc(N3CCCC3)nc(N3CCCC3)n2)cc1 | - | 0 | 32 | - | -
CC(=O)Nc1ccc(Nc2nc3ccccc3nc2NS(=O)(=O)c2ccc(Cl)c([N+](=O)[O-])c2)cc1 | 52.0 | - | - | 31.4 | 0
COc1ccc(NC(=O)CCC2CCCC2)cc1OC | 0 | 0 | 0 | 0 | 0
SMILES | PAFAH2 inh | RBBP9 inh | pPAFAH FP inh | PAFAH1B3 inh | PAFAH1B2 FP inh
COc1ccc(NS(=O)(=O)c2cccc(NC(=O)CCS(=O)(=O)c3ccccc3)c2)cc1 | 0 | 0 | 34 | 0 | 0
COc1cc(C(Nc2ccc(S(=O)(=O)NCC3CCCO3)cc2)C(=O)NC(C)(C)C)cc(OC)c1OC (stereo unspecified) | 0 | 0 | 0 | 0 | 0
COc1ccc(NS(=O)(=O)c2ccc(OC)c(NC(=O)CCC3CCCC3)c2)cc1 | 0 | 0 | 27 | 0 | 0
CCCCOc1cccc(-c2cc(C(=O)NNC(=S)NCC)c3ccccc3n2)c1 | 0 | 0 | 0 | 0 | 0
COc1ccc(S(=O)(=O)N2CCOCC2)cc1NC(=O)COC(=O)CC1CC2CCC1C2 (stereo unspecified) | 0 | - | 0 | 0 | 0
Cc1ccc(NC(=S)NC(=O)/C=C/c2ccco2)c(O)c1 | 0 | 0 | 30.4 | 0 | 0
COc1ccc([N+](=O)[O-])cc1NC(=O)C(C)OC(=O)CC1CCCC1 (stereo unspecified) | 0 | - | 0 | 0 | 0
CC1(OC(=O)c2ccc(Cl)nc2)C(=O)C=C2C=C(c3ccc(C#N)cc3)OC=C2C1=O (stereo unspecified) | - | - | 42 | - | -
COC/C=C/C1=CC2=CC(=O)C(C)(OC(=O)c3cnc4ccccc4n3)C(=O)C2=CN1c1ccc(OC)cc1 (stereo unspecified) | 0 | - | 0 | 0 | 0
COc1ccc(S(N)(=O)=O)cc1C(=O)NCC1(N2CCCCC2)CCCCC1 | 0 | 0 | 0 | 0 | 0
O=C(N/N=C/c1c(O)ccc2ccccc12)c1cccc(C(F)(F)F)c1 | 0 | 0 | 30 | 0 | 0
CCOC(=O)N1CCC(NC(=O)c2ccc3c(Cl)c4c(nc3c2)CCCC4)CC1 | 0 | 22 | 0 | 0 | 0
COC1OC2COC(c3ccccc3)OC2C(O)C1NC(=O)c1ccccc1 (stereo unspecified) | 0 | - | - | 0 | 0
O=C(/C=C/c1ccc(Cl)cc1)N1CCN(c2ccccn2)CC1 | 0 | 0 | 0 | 0 | 0
NS(=O)(=O)c1cccc(NC(=O)CCC(=O)c2cccs2)c1 | 0 | - | 0 | 0 | 0
CCN(CC)S(=O)(=O)c1ccc2c(c1)nc(CCC(=O)O)n2C | 0 | 0 | 0 | 0 | 0
COC(=O)c1sccc1NC(=O)CSc1ccc(Cl)cc1 | 0 | 0 | 0 | 0 | 29
CCOC(=O)c1c(C)[nH]c(O)c1C=Nc1ccc(C(F)(F)F)cc1 | 0 | 0 | 0 | 31 | 0
C#CCNc1cc(-c2ccccc2)nc2ncnn12 | 0 | 0 | 0 | 0 | 0
O=C(NCC1CCCC(CNC(=O)Nc2ccc(Cl)cn2)C1)Nc1ccc(Cl)cn1 (stereo unspecified) | 0 | - | 0 | 0 | 26.3
Cc1ccc(S(=O)(=O)N/N=C/c2cccc([N+](=O)[O-])c2)cc1 | 0 | 0 | 0 | 0 | 0
COc1ccc(CN(C)Cc2c(O)ccc3cc(Br)ccc23)cc1OC | 0 | - | 0 | 0 | 0
Cc1nnc(SCC(=O)N(Cc2ccccc2)C(C)(C)C)[nH]c1=O | 0 | 0 | 0 | 0 | 25
O=C(COC(=O)CCC1CCCC1)Nc1ccccc1Br | 0 | - | 34 | 0 | 0
CCS(=O)(=O)N1Cc2ccccc2CC1C(=O)Nc1nnc(SCc2ccc(F)cc2)s1 (stereo unspecified) | 0 | 0 | 25.2 | 0 | 0
SMILES | PAFAH2 inh | RBBP9 inh | pPAFAH FP inh | PAFAH1B3 inh | PAFAH1B2 FP inh
COc1ccc(CCN(C)Cc2c(O)ccc3cc(Br)ccc23)cc1OC | 0 | - | 0 | 0 | 36
Cc1cccn2c(=O)c(C=O)c(N3CCSCC3)nc12 | 0 | 0 | 0 | 0 | 0
Cc1ccc(-c2cc(-c3ccc(Cl)cc3)c(C#N)c(N)n2)o1 | 0 | 0 | 25 | 0 | 0
COC(=O)c1sc(-c2ccc(Cl)cc2)cc1NC(=O)/C=C/C(=O)O | 0 | 0 | 0 | 0 | 26.7
O=C(O)c1ccccc1C(=O)OCc1c(-c2ccccc2)ncc2ccccc12 | 0 | - | 0 | 0 | 0
O=C(N/N=C/c1cc(Cl)cc(Cl)c1O)c1ccncc1 | 0 | 0 | 0 | 0 | 0
CCOC(=O)c1n[nH]c2ccccc12 | 0 | 0 | 0 | 0 | 0
C=C1CCC[C@]2(C)C[C@H]3OC(=O)C(CNC(C)(CO)CO)[C@H]3CC12 (stereo partly specified) | 33 | - | 0 | 0 | 28
O=C1C=C(Nc2ccccc2C(=O)O)c2ccccc2C1=O | 39.3 | 0 | 0 | 58.6 | 0
O=C(CN1CCCCCC1)Nc1ccc(Oc2ccccc2)cc1 | 0 | 0 | 0 | 0 | 0
O=C1NC(=NCc2ccccc2)S/C1=C/c1ccc(O)cc1 | 0 | 0 | 29 | 0 | 0
